The text below walks through data of paper PMC10841594 (Cell chemical biology, 2023).

Bounds are passed on as bounds.

The subject of one series is non-heme iron. The settings on record: DOX-treated mice, ex vivo methodology ref 16; cited from earlier work.
The subject of another series is ferroportin. Briefly: Immunohistochemical staining for ferroportin. The settings on record: for ferroportin staining in liver vs untreated controls: livers of the mice imaged with FeAL-1. It is filed as in vivo, mouse. In a few lines:
(§1)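 Tissues fixed in 4% paraformaldehyde, paraffin-embedded and cut into 4-µm sections. Liver, heart and tumor sections stained with anti-4-HNE (1:500) or anti-ferroportin (1:500). Liver and heart came from imaged mice: untreated, hepcidin 50 µg/mouse/day for 3 days, or doxorubicin 10 mg/kg IP once 5 days prior. Staining intensity quantified by IHC Profiler in ImageJ (liver/heart n=3 per condition).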

The test system of another series is 4-hydroxynonenal (4-HNE). In words: Immunohistochemical staining for 4-HNE. In kind it is in vivo, mouse. In a few lines: as §1
Series [1] is described as follows: Cell-free metal selectivity assay. In kind it is biochemical.
The subject of a further series is SW-1990-luc cells. In words: Cellular assay comparing FeAL-1 and ICL-1 response. In kind it is cell-based, human. The settings on record: 20 μM probe, FAC 2 hours, imaged after 15 min.
A further series relates to FC1245 tumors. Briefly: Dual-reporter orthotopic PDA xenograft imaging with FeAL-1. In kind it is in vivo, mouse.
In another series the test system is MiaPaca2-luc cells. In words: Cellular assay comparing FeAL-1 and ICL-1 response. It is filed as cell-based, human. The settings on record: 20 μM probe, FAC 2 hours, imaged after 15 min.
The subject of the next series is MIA PaCa-2 tumors. Briefly: Dual-reporter orthotopic PDA xenograft imaging with FeAL-1. It is filed as in vivo, mouse.
Series [2] in a line: Pharmacokinetic study, plasma LC-MS/MS. In kind it is in vivo, C57BL6 mice. The settings on record: C57BL/6, mouse, ip, 20 mg/kg. In a few lines:
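Healthy C57BL/6 mice received a single IP dose at 20 mg/kg (2.5 mL/kg; 15 mice per group). Composite plasma sampling, n=3 per timepoint: orbital bleed under isoflurane at 5, 10, 15, 30 and 45 min, then terminal vena cava bleed under CO2 at 1, 2, 3, 4 and 7 h. Blood collected into EDTA and centrifuged to plasma.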

The subject of a further series is SW1990 tumors. In words: Dual-reporter orthotopic PDA xenograft imaging with FeAL-1. In kind it is in vivo, mouse.
Series [3] is described as follows: UPLC-MS Fe2+-fragmentation assay. An outline of the steps: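 Test compound at 40 µM final in 50 mM Tris-HCl pH 7.4/DMSO (9:1) with sodium ascorbate and ascorbic acid, each 2 mM final. Held 1 min at 37 °C, then sampled as the hemin-free control. Hemin added to 400 µM final and the mixture stirred at 37 °C. Aliquots taken at set time points over 62 min and analysed by UPLC-MS with UV at 303 nm.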

Series [4] can be described thus: Storage stability of FeAL-1 powder. It is filed as physicochemical. The settings on record: stored as a powder at −20 °C under argon.
The subject of series [5] is luciferase-expressing PDA and colon cancer cell lines. In words: Cellular bioluminescence assays with FAC, BPY or hepcidin pre-treatment. In kind it is cell-based. In a few lines: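 Cells stably expressing firefly/Renilla luciferase (lentiviral, puromycin-selected) in DMEM with 10% FBS, plated to reach 75% confluence and assayed two days after plating. Serum-free DMEM with FAC for 60 min at 37 °C, optionally BPY for 30 min. Hepcidin-25 (1, 2, 4 µg/mL) given 16 h beforehand. Probe at 75 µM in Ca/Mg-free HBSS for 25 min, IVIS imaging at 30 min. D-luciferin (25 µM, 5 min) control.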

[6] abbreviates: untreated tumor-bearing mice, FeAL-1 36 mg/kg IP.
Setting [7] is: hepcidin 50 μg/mouse for three days.

For `COc1cccc2c1C(=O)c1c(O)c3c(c(O)c1C2=O)C[C@@](O)(C(=O)CO)C[C@@H]3O[C@H]1C[C@H](N)[C@H](O)[C@H](C)O1` [DOX, doxorubicin], the “elevation of non-heme iron in liver, spleen, kidneys and blood” value in the series with non-heme iron is recorded as at most 2 fold. Also, the “ferroportin staining in liver vs untreated controls” value in the series on ferroportin is listed as “reduced ferroportin staining”. Moreover, in the series on 4-hydroxynonenal (4-HNE), the “4-HNE staining in heart tissue vs untreated controls” value was “increased 4-HNE staining” and the “4-HNE staining in liver vs control group” value was “increased staining for 4-HNE”.

As for `CN(CCN(C)C(=O)O[C@@H]1CCC[C@]2(C1)OOC1(O2)C2CC3CC(C2)CC1C3)C(=O)Oc1ccc2nc(C3=N[C@@H](C(=O)O)CS3)sc2c1` (stereo partly drawn) [FeAL-1, (S)-2-(6-(((2-(((((R,R)-dispiro[adamantane-2,3’-[1,2,4]trioxolane-5’,1’’-cyclohexan]-3’’-yl)oxy)carbonyl)(methyl)amino)ethyl)(methyl)carbamoyl)oxy)benzo[d]thiazol-2-yl)-4,5-dihydrothiazole-4-carboxylic acid], in series [1] (2.5 μM FeAL-1, 2 hours incubation, then 10 μg/mL luciferase), the “luminescence response with Fe^2+ as ferrous ammonium sulfate (FAS)” value is reported as “robust luminescence response”. For the same molecule, the “iron-dependent luminescent response compared with ICL-1” value in the series on SW-1990-luc cells and in the series on MiaPaca2-luc cells was “stronger iron-dependent luminescent response from FeAL-1 than from ICL-1” throughout. The “normalized FeAL-1 Fluc/Rluc response” value is ~ 0.7 with FC1245 tumors (setting [6]), ~ 2.1 in the series on MIA PaCa-2 tumors (setting [6]) and ~ 1.7 in the series with SW1990 tumors (setting [6]). Moreover, in the series with MIA PaCa-2 tumors (vs livers of non-tumor bearing mice), the “normalized luminescence signal in tumor relative to healthy liver” value was ~ 10 fold. Further, the Cmax in series [2] is 5.91 µM. Also, the Tmax in [2] worked out at 1 h. In addition, the “stability in assay media lacking hemin” value in series [3] (control without hemin) was “stable in assay media lacking hemin”. Further, the “time point by which FeAL-1 is completely consumed” value in series [3] (reaction media containing ferrous hemin, 37 °C) is at most 1 min. Further, in series [3] (reaction media containing ferrous hemin, second time point), the “time point at which released D-luciferin is detected” value turned out to be 12 min. In addition, the stability on storage result in series [4] is recorded as “stable over several months”. The “bioluminescent signal in response to FAC supplementation” value in [5] (larger panel of cell lines) was “robust bioluminescent signal”. For the same molecule, the “bioluminescence response with BPY iron chelator treatment” value in series [5] (with or without FAC) was “expected reduction in bioluminescence response”.

As to `O=C(O)[C@H]1CSC(c2nc3ccc(O)cc3s2)=N1` [D-luciferin], the “luminescent response of D-luciferin with increasing Fe^2+” value in series [1] (control experiment, D-luciferin instead of FeAL-1) is “not affected by increasing concentrations of Fe^2+”.

Turning to “hepcidin: hepatic peptide hormone, negative regulator of the iron export protein ferroportin”, the “effect of hepcidin treatment on tumor LIP” value in the series on FC1245 tumors (setting [7]) is “measurably increased LIP in FC1245 tumors”. Besides, in the series with MIA PaCa-2 tumors (setting [7]), the “FeAL-1 Fluc/Rluc response after hepcidin pre-treatment” value is on record as ~ 5 and the “FeAL-1 Fluc/Rluc response, hepcidin-treated vs untreated controls” value is on record as 2–3 fold. The “tumoral ferroportin expression vs untreated control animal” value in the series with ferroportin (FC1245 tumors, single comparison) is “decreased tumoral ferroportin expression”. Also, the “ferroportin staining in liver vs untreated controls” value in the series with ferroportin is listed as “reduced ferroportin staining”. In addition, in the series with SW1990 tumors (setting [7]), the “FeAL-1 Fluc/Rluc response after hepcidin pre-treatment” value is reported as ~ 5 and the “FeAL-1 Fluc/Rluc response, hepcidin-treated vs untreated controls” value is reported as 2–3 fold. For the same molecule, the “4-HNE staining of tumors, treated vs untreated controls” value in the series on 4-hydroxynonenal (4-HNE) (FC1245 tumors) is on record as “not significantly different”. Moreover, in the series on 4-hydroxynonenal (4-HNE), the “4-HNE staining in heart tissue vs untreated controls” value is on record as “but not hepcidin-treated mice, showed increased 4-HNE staining” and the “4-HNE staining in liver vs control group” value is recorded as “increased staining for 4-HNE”. Besides, the “effect of hepcidin pre-treatment on FeAL-1 signal” value in [5] (hepcidin 1, 2 and 4 μg/mL, 16 hours, FeAL-1 75 μM) is reported as “corresponding increase in FeAL-1 signal across all cell lines”.
